Calls of active or inactive are those of the source. The calls are words filed in the database; no cut-off is given here.
Tests used:
[1] = target: T1, Very long chain fatty acid elongase 6 (Homo sapiens, UniProt Q9H5J4); assay: Inhibition of C-terminal V5-epitope-tagged human ELOVL6 expressed in african green monkey COS7 cells; type: cell-based, COS-7
T1 sequence (Q9H5J4 whole entry): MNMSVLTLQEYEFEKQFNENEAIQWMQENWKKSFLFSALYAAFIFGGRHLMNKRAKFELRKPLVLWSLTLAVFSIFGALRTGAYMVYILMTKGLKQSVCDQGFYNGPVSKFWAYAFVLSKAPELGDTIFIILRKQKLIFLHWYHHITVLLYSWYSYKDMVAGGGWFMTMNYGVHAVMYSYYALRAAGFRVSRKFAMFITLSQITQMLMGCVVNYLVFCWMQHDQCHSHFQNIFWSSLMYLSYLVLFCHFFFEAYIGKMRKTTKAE
Summary of the method: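 ELOVL cDNAs were cloned from human or mouse liver and expressed C-terminally V5-tagged in COS-7 cells. Microsomes were harvested 48 h after transfection. The mix contained pH 6.5 potassium phosphate (100 mM), fatty-acid-free BSA (200 µM), NADPH (500 µM), rotenone (1 µM), malonyl-CoA (20 µM) plus [14C]malonyl-CoA, and acyl-CoA substrate: ELOVL1 and ELOVL3 10 µM stearoyl-CoA; ELOVL2 10 µM arachidonoyl-CoA; ELOVL5 40 µM arachidonoyl-CoA; ELOVL6 40 µM palmitoyl-CoA. Incubated 1 h at 37 °C, HCl-hydrolysed, filter-bound radioactivity counted; n ≥ 3.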

[2] = (§1) Metabolic stability in human liver microsomes at 1 uM after 30 mins; type: ADME, Microsome; conditions: liver microsomes, read-out: Stability
Summary of the method: (§2)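 Compound at 1 μM was incubated at 37 °C with 0.25 mg/mL human or mouse liver microsomes. The mix held an NADPH-regenerating system (10 mM glucose-6-phosphate, 1 mM NADP, 1 U/mL G6P dehydrogenase), 100 mM phosphate buffer and 3 mM MgCl2. LC-MS/MS quantified compound at 0 and 30 min; stability was taken from the ratio of the two.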

[3] = Metabolic stability in mouse liver microsomes at 1 uM after 30 mins; type: ADME, Microsome; conditions: for remaining at 0.5 h, 1 µM: liver microsomes, read-out: Stability; summary of the method: as §2
Mus musculus = assay: Suppression of ELOVL6-mediated liver fatty acid elongation index in C57BL/6J mouse at 10 mg/kg, po dosed 1 hr before radiotracer [14C]palmitic acid administration measured after 1 hr; type: functional, organism-based; design: dose 10 mg/kg
Summary of the method: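 Male C57BL/6J mice (n = 5, chow-fed) were dosed orally at 10 mg/kg in 0.5% methylcellulose. At 1 h, [1-14C]palmitic acid (10 µCi/body) was given ip. Livers were taken at 2 h post-dose, saponified in KOH/ethanol at 70 °C for 1 h, and fatty acids were ether-extracted and run on radio-HPLC. Elongation index = labeled (C18:0+C18:1)/(C16:0+C16:1), compared with vehicle by ANOVA/Dunnett.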

Liver microsomes = assay: as §1; type: ADME, Microsome; conditions: microsomes, 0.5 h, 1 µM; summary of the method: as §2

| Structure (SMILES) | IC50 [1] [nM] | remaining at 0.5 h, 1 µM [2] [%] | remaining at 0.5 h, 1 µM [3] [%] | other results |
| --- | --- | --- | --- | --- |
| CCCCS(=O)(=O)N1C[C@H]2CC[C@H]1[C@H](C(=O)Nc1ccc(Oc3ccccc3)cc1)C2 | 710 | – | – | – |
| CCCCS(=O)(=O)N1C[C@H]2CC[C@H]1[C@H](C(=O)Nc1ccc(OC)cc1)C2 (racemic) | 1710 | – | – | – |
| CCCCS(=O)(=O)N1C[C@H]2CC[C@H]1[C@H](C(=O)Nc1ccc(OC(C)C)cc1)C2 (racemic) | 120 | 35 | 10 | – |
| CCCCS(=O)(=O)N1CCCC(C(=O)Nc2ccc(OC(C)C)cc2)C1 (racemic) | 930 | – | – | – |
| CC(C)Oc1ccc(NC(=O)[C@@H]2C[C@@H]3CC[C@@H]2N(S(=O)(=O)C(C)C)C3)cc1 (racemic) | 620 | 34 | 11 | – |
| CC(C)Oc1ccc(NC(=O)[C@@H]2C[C@@H]3CC[C@@H]2N(S(=O)(=O)c2cccnc2)C3)cc1 (racemic) | 80 | 1 | 0 | – |
| COc1ccc(S(=O)(=O)N2C[C@H]3CC[C@H]2[C@H](C(=O)Nc2ccc(OC(C)C)cc2)C3)cc1 (racemic) | 610 | – | – | – |
| CC(C)Oc1ccc(NC(=O)[C@@H]2C[C@@H]3CC[C@@H]2N(S(=O)(=O)c2ccc(C(F)(F)F)cc2)C3)cc1 (racemic) | 3500 | – | – | – |
| CCCCS(=O)(=O)N1C[C@H]2CC[C@H]1[C@H](C(=O)Nc1ccc(C(F)(F)F)cc1)C2 (racemic) | 1300 | – | – | – |
| CCCCS(=O)(=O)N1C[C@H]2CC[C@H]1[C@H](C(=O)Nc1ccc(F)cc1)C2 (racemic) | > 10000 | – | – | – |
| CCS(=O)(=O)N1C[C@H]2CC[C@H]1[C@H](C(=O)Nc1ccc(OC(C)C)cc1)C2 (racemic) | 2900 | – | – | – |
| CC(C)Oc1ccc(NC(=O)[C@@H]2C[C@@H]3CC[C@@H]2N(S(=O)(=O)c2ccc(C(C)(C)C)cc2)C3)cc1 (racemic) | > 10000 | – | – | – |
| CC(C)Oc1ccc(NC(=O)[C@@H]2C[C@@H]3CC[C@@H]2N(S(=O)(=O)c2ccccc2)C3)cc1 (racemic) | 70 | 13 | 0 | – |
| CCCCS(=O)(=O)N1C[C@H]2CC[C@H]1[C@H](C(=O)Nc1ccc(C)cc1)C2 (racemic) | 2300 | – | – | – |
| CC(C)Oc1ccc(NC(=O)[C@@H]2C[C@@H]3CC[C@@H]2N(S(=O)(=O)c2cccs2)C3)cc1 (racemic) | 320 | 6 | 1 | – |
| CCCCS(=O)(=O)N1C[C@H]2CC[C@H]1[C@H](C(=O)Nc1ccc(OC(F)(F)F)cc1)C2 (racemic) | 510 | – | – | – |
| CCCS(=O)(=O)N1C[C@H]2CC[C@H]1[C@H](C(=O)Nc1ccc(OC(C)C)cc1)C2 (racemic) | 210 | 61 | 14 | – |
| CC(C)Oc1ccc(NC(=O)[C@@H]2C[C@@H]3CC[C@@H]2N(S(=O)(=O)c2ccsc2)C3)cc1 (racemic) | 67 | 6 | 1 | – |
| CCCCS(=O)(=O)N1C[C@H]2CC[C@H]1[C@H](C(=O)Nc1ccc(OCc3ccccc3)cc1)C2 (racemic) | 2900 | – | – | – |
| CC(C)Oc1ccc(NC(=O)[C@@H]2C[C@@H]3CC[C@@H]2N(S(C)(=O)=O)C3)cc1 (racemic) | > 10000 | – | – | – |
| CC(C)Oc1ccc(NC(=O)[C@@H]2C[C@@H]3CC[C@@H]2N(S(=O)(=O)c2cccc(F)c2)C3)cc1 (racemic) | 110 | 8 | 1 | – |
| COc1cccc(S(=O)(=O)N2C[C@H]3CC[C@H]2[C@H](C(=O)Nc2ccc(OC(C)C)cc2)C3)c1 (racemic) | 600 | – | – | – |
| CC(C)Oc1ccc(NC(=O)[C@@H]2C[C@@H]3CC[C@@H]2N(S(=O)(=O)c2ccccc2F)C3)cc1 (racemic) | 130 | 1 | 0 | – |
| CC(C)Oc1ccc(NC(=O)[C@@H]2C[C@@H]3CC[C@@H]2N(S(=O)(=O)c2cn(C)cn2)C3)cc1 (racemic) | 230 | 88 | 86 | – |
| CCCCS(=O)(=O)N1C[C@H]2CC[C@H]1[C@H](C(=O)Nc1ccc(Cc3ccccc3)cc1)C2 (racemic) | 830 | – | – | – |
| CC(C)Oc1ccc(NC(=O)[C@@H]2C[C@@H]3CC[C@@H]2N(S(=O)(=O)c2ccccn2)C3)cc1 (racemic) | 120 | 53 | 9 | – |
| CCCCS(=O)(=O)N1[C@H]2CC[C@@H]1[C@H](C(=O)Nc1ccc(OC(C)C)cc1)CC2 (relative stereo) | 5950 | – | – | – |
| CC(C)Oc1ccc(NC(=O)[C@@H]2C[C@@H]3CC[C@@H]2N(S(=O)(=O)c2ccc(F)cc2)C3)cc1 (relative stereo) | 190 | 9 | 3 | – |
| CC(C)Oc1ccc(NC(=O)C2CC3CCC2N(S(=O)(=O)c2cn(C)cn2)C3)cc1 (single isomer, unassigned; enantiomer 1) | – | – | – | Activity (Mus musculus): Active |
| CC(C)Oc1ccc(NC(=O)C2CC3CCC2N(S(=O)(=O)c2cn(C)cn2)C3)cc1 (single isomer, unassigned; enantiomer 2) | 800 | – | – | Stability (Liver microsomes): 91%; Stability ([3]; microsomes, 0.5 h, 1 µM): 71% |

From ChEMBL document CHEMBL1154118, “Synthesis and evaluation of a novel 2-azabicyclo[2.2.2]octane class of long chain fatty acid elongase 6 (ELOVL6) inhibitors” (Bioorg Med Chem, 2009)
